Shown are actives, neighbours in structure and some others; about 1.4% of the full set was active somewhere.
FXIIa inh = human FXIIa protease inhibitors, primary screen, biochemical, 1536-well | Coagulation factor XII (Homo sapiens), P00748 | purified FXIIa, Boc-QGR-AMC fluorogenic substrate, 2 h | inhibition, % at 5 µM | hit rate 0.3% among 220,000 | AID 800, 2007; in the data active = inhibition above about 40%;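 note: 0% = enzyme with no compound and 100% = blank without enzyme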
Rce1 inhib = yeast Rce1p protease inhibitors, primary screen, biochemical, fluorescence, cell-free homogeneous; yeast membranes, quenched prenylated peptide cleavage fluorescence; calls only; hit rate 0.27% among 290,000; AID 2563, 2010;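 active = fall in fluorescence gain of 50% or more versus controls, with final raw signal at or below 3038400; inconclusive = same 50% fall but final raw signal above 3038400; inactive = fall in fluorescence gain under 50%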;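 note: plate controls were neutral control wells for no effect and wells lacking membranes for full effect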
Target sequence (Q03530 whole entry, looked up): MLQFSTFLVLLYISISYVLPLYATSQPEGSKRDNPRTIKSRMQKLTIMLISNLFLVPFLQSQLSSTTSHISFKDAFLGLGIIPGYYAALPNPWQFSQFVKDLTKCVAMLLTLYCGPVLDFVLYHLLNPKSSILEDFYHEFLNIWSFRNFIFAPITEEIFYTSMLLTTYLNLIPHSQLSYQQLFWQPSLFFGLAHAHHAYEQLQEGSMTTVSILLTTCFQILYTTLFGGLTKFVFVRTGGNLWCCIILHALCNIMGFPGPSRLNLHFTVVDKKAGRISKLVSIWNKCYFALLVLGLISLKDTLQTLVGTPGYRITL
Fh CTSL1 inh = Fasciola hepatica cathepsin L1 inhibitors, primary screen, counter-screen for PFM18AAP inhibitor project, biochemical, QFRET, fluorogenic peptide substrate | AID 1906, 2009 | recombinant F. hepatica cathepsin L1, Z-Leu-Arg-MCA fluorescence | inhibition, % at 5.96 µM | hit rate 0.49% among 300,000;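 active = inhibition above the mean of all tested compounds plus 3 SD, set per screening campaign, cut at about 17% in these data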;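 note: 0% = plate median of test compound wells and 100% = 1 µM Z-Phe-Ala-diazomethylketone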
FXIa inh 1536 = human FXIa protease inhibitors, primary screen, biochemical, 1536-well; Coagulation factor XI (Homo sapiens), P03951; hit rate 0.14% among 220,000; purified FXIa, Boc-Glu-Ala-Arg-AMC fluorogenic substrate; inhibition, % at 5 µM;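 active = inhibition of at least 40%; inactive = inhibition below 40%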;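 note: fluorescence of freed AMC excited at 355 nm; 0% = enzyme without compound and 100% = no enzyme blank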
hK5 inh = human KLK5 protease inhibitors, primary screen, biochemical, 1536-well; Kallikrein-5 (Homo sapiens), Q9Y337; recombinant hK5, fluorogenic AMC substrate cleavage; inhibition, % at 5 µM; hit rate 0.59% among 210,000; AID 873, 2007;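 active = inhibition of 40% or more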;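 note: 0% = enzyme controls without compound and 100% = no-enzyme blanks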
Target sequence (Q9Y337 67-293 limits assumed): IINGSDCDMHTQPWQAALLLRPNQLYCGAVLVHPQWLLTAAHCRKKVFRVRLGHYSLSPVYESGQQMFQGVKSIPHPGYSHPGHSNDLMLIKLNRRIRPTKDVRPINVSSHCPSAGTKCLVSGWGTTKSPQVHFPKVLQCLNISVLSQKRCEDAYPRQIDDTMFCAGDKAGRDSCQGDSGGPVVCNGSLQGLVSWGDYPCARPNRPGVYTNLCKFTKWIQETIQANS
thrombin 1536 = human alpha-thrombin inhibitors, primary screen, counter-screen for coagulation protease inhibitor project, biochemical, 1536-well, fluorogenic AMC substrate; inhibition, % at 5 µM; hit rate 0.26% among 220,000; AID 1046, 2008; Boc-VPR-AMC fluorogenic substrate cleavage;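 active = inhibition at or above 40%; inactive = inhibition below 40%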;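 note: 0% = enzyme with no compound and 100% = wells without enzyme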
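signal = AMC fluorescence, 355/460 nm | material = human alpha-thrombin enzyme | control set = enzyme without compound as high, wells lacking enzyme as low | times = reaction at room temperature | read-out basis = percent inhibition scaled between no-compound controls and no-enzyme blanks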
The depositor's hits bear a star.

How did O=C(c1ccc(F)c(F)c1)N1CCC2(CC1)NCCc1[nH]cnc12 do in these assays?
Rce1 inhib: inactive; Fh CTSL1 inh: -16

What do the screens show for `O=c1cc(CO)occ1OCc1cccc(F)c1`?
FXIIa inh: 9; Rce1 inhib: inactive; Fh CTSL1 inh: -1; FXIa inh 1536: -7; hK5 inh: 40*; thrombin 1536: 5

What do the screens show for `CSc1cccc(NC(=O)CN(Cc2ccc(Cl)cc2)S(C)(=O)=O)c1`?
FXIIa inh: 12; Rce1 inhib: inactive; Fh CTSL1 inh: 2; FXIa inh 1536: 7; hK5 inh: 12; thrombin 1536: 4

How did CCOc1ccc(N=C2NC(=O)C(CC(=O)Nc3ccccc3)S2)cc1 (stereo unspecified) do in these assays?
FXIIa inh: 3; Rce1 inhib: inactive; Fh CTSL1 inh: 19*; FXIa inh 1536: -6; hK5 inh: -11; thrombin 1536: -4

Results for CCCCC(=O)Nc1ccc(C(=O)Nc2ccc(S(=O)(=O)Nc3ccc(C)cc3)cc2)cc1 ?
FXIIa inh: 5; Rce1 inhib: inactive; Fh CTSL1 inh: 0; FXIa inh 1536: 0; hK5 inh: -10; thrombin 1536: -12

How did O=S(=O)(c1ccc(F)cc1)N1CCN(c2ccccn2)CC1 do in these assays?
FXIIa inh: 9; Rce1 inhib: inactive; Fh CTSL1 inh: -7; FXIa inh 1536: 10; hK5 inh: -4; thrombin 1536: 1

Results for CCO/C(=C/c1sc2ccc(OC)cc2[n+]1CCCS(=O)(=O)[O-])CC ?
FXIIa inh: 15; Rce1 inhib: inactive; Fh CTSL1 inh: 2; FXIa inh 1536: 1; hK5 inh: -5; thrombin 1536: 3

What do the screens show for `CCOC(=O)N1CCN(CC(O)COc2c(C)cccc2C)CC1` (stereo unspecified)?
FXIIa inh: 23; Rce1 inhib: inactive; Fh CTSL1 inh: -4; FXIa inh 1536: 9; hK5 inh: -14; thrombin 1536: 4

How did CC1(C)OC(c2ccccc2)=C/C(=C\C=N\NC(=O)c2ccncc2)O1 do in these assays?
FXIIa inh: 3; Rce1 inhib: inactive; Fh CTSL1 inh: 4; FXIa inh 1536: 3; hK5 inh: 0; thrombin 1536: -8

How did COc1ccc2nc3ccccc3nc2c1N do in these assays?
FXIIa inh: 44*; Rce1 inhib: inactive; Fh CTSL1 inh: -7; FXIa inh 1536: 29; hK5 inh: 19; thrombin 1536: 15

Results for S=c1[nH]nc(-c2ccncc2)n1/N=C/C=C/c1ccco1 ?
FXIIa inh: 74*; Rce1 inhib: inactive; Fh CTSL1 inh: 5; FXIa inh 1536: 28; hK5 inh: 30; thrombin 1536: 37

How did O=C(O)CSCC(=O)NCc1cccc(C(F)(F)F)c1 do in these assays?
FXIIa inh: 0; Rce1 inhib: inactive; Fh CTSL1 inh: -1; FXIa inh 1536: -5; hK5 inh: 1; thrombin 1536: 40*

Results for COc1ccc(-c2cc(C(F)F)n3ncc(C(=O)n4ccnc4C)c3n2)cc1 ?
FXIIa inh: -3; Rce1 inhib: inactive; Fh CTSL1 inh: 8; FXIa inh 1536: -4; hK5 inh: -17; thrombin 1536: 88*

How did COc1cccc(CNC(=O)c2ccc(CS(=O)(=O)Cc3ccccc3C)o2)c1 do in these assays?
Rce1 inhib: inactive; Fh CTSL1 inh: 4

What do the screens show for `O=C(c1ccco1)n1nc(-c2cccnc2)nc1NCc1ccco1`?
FXIIa inh: 19; Rce1 inhib: inactive; Fh CTSL1 inh: 2; FXIa inh 1536: 11; hK5 inh: 4; thrombin 1536: 96*

How did O=C(NCc1nnc(SCC(=O)N2CCCC2)o1)c1c(F)cccc1Cl do in these assays?
FXIIa inh: 8; Rce1 inhib: inactive; Fh CTSL1 inh: 3; FXIa inh 1536: -1; hK5 inh: -6; thrombin 1536: -2

What do the screens show for `Cc1c(Cl)cccc1NC(=O)CC1Oc2ccccc2NC1=O` (stereo unspecified)?
Rce1 inhib: inactive; Fh CTSL1 inh: 4

Results for CCC(O)C1CCN(C(=O)c2cc(COc3ccc4ncccc4c3)on2)CC1 (stereo unspecified) ?
FXIIa inh: -1; Rce1 inhib: inactive; Fh CTSL1 inh: 0; FXIa inh 1536: -6; hK5 inh: -6; thrombin 1536: -7

How did O=C1NC(=Nc2ccccc2)S/C1=C/c1cccs1 do in these assays?
FXIIa inh: 45*; Rce1 inhib: inactive; Fh CTSL1 inh: 1; FXIa inh 1536: 33; hK5 inh: 26; thrombin 1536: 6

Results for CC(C)Cc1cc(C(=O)NCCN2CCOCC2)no1 ?
FXIIa inh: 0; Rce1 inhib: inactive; Fh CTSL1 inh: -1; FXIa inh 1536: 5; hK5 inh: 44*; thrombin 1536: 23

Results for COC(=O)c1ccc(-c2ccc(/C=N/NC(=O)CC3(C)OCCCO3)o2)cc1 ?
FXIIa inh: 10; Rce1 inhib: inactive; Fh CTSL1 inh: 10; FXIa inh 1536: 2; hK5 inh: 0; thrombin 1536: -2

Results for C=CCn1c(N2CCCCCC2)nc2c1c(=O)n(C)c(=O)n2C ?
FXIIa inh: 5; Rce1 inhib: active; Fh CTSL1 inh: 1; FXIa inh 1536: -2; hK5 inh: -4; thrombin 1536: -1

How did CCn1ccnc1CNCc1ccc(OCC(O)CN(C)Cc2ccccc2)cc1 (stereo unspecified) do in these assays?
FXIIa inh: 10; Rce1 inhib: inactive; Fh CTSL1 inh: -2; FXIa inh 1536: 3; thrombin 1536: -1

Results for Cc1ccc(OCC(=O)NCCNC(=O)c2cnccn2)cc1C ?
Rce1 inhib: inactive

How did O=C(CCl)Nc1c2c(nn1-c1ccccc1)CSC2 do in these assays?
Rce1 inhib: inactive; Fh CTSL1 inh: 80*

What do the screens show for `Cc1nc(S(=O)(=O)c2ccc(Cl)cc2)c(NCc2ccccc2)o1`?
FXIIa inh: 12; Rce1 inhib: inactive; Fh CTSL1 inh: 28*; FXIa inh 1536: 5; hK5 inh: -3; thrombin 1536: 1

Results for S=C1NC2=C(C(c3ccc(Br)cc3)N1)N1CCC2CC1 (stereo unspecified) ?
FXIIa inh: 23; Rce1 inhib: inactive; Fh CTSL1 inh: -2; FXIa inh 1536: 3; hK5 inh: 76*; thrombin 1536: 20

Bioassay records as filed in PubChem.
